Assay results: ChEMBL document CHEMBL1921692 (J Med Chem, 2011)
≈ marks a conversion by molar mass, not a printed value. Calls of active or inactive are those of the source.

Legend:
[1] = Oral bioavailability in Sprague-Dawley rat at 8 mg/kg; conditions: in vivo
[2] = target: T1, Growth hormone secretagogue receptor type 1 (Homo sapiens, UniProt Q92847); experiment: Displacement of [125I-His9]-ghrelin from human GRLN receptor by radioligand binding assay
Summary of the method: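 Competitive binding on isolated membranes expressing GRLN, with 125I-His-9 octanoylated ghrelin as radioligand.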

[3] = Volume of distribution at steady state in Sprague-Dawley rat at 2 m/kg, iv; format: ADME, organism-based; conditions: in vivo, read-out: Vdss
[4] = Elimination half life in Sprague-Dawley rat at 2 m/kg, iv; format: ADME, organism-based; conditions: in vivo, read-out: beta t1/2
[5] = Cmax in Sprague-Dawley rat at 8 mg/kg, po; format: ADME, organism-based; set-up: dose 8 mg/kg, route oral; conditions: in vivo
Summary of the method: (§1)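 Male Sprague−Dawley rats (250 ± 20 g), 3 per compound in a single experiment, gavage 8 mg/kg in physiological saline. Blood taken at 12 time points over 6 h into K3EDTA tubes. Plasma stored at −20 °C, assayed by LC-MS/MS, noncompartmental analysis.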

[6] = AUC (0 to infinity) in Sprague-Dawley rat at 8 mg/kg, po; format: ADME, organism-based; set-up: time infinity, dose 8 mg/kg, route oral; conditions: plasma
Summary of the method: as §1

Rattus norvegicus [7] = experiment: Induction of gastric emptying in overnight-fasted iv dosed Wistar rat measured after 15 mins by […] analysis; format: functional, organism-based, Stomach
Summary of the method: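 Overnight-fasted male Wistar rats (200 ± 20 g), N = 5 per point. Compound given IV in 9% 2-hydroxypropyl-β-cyclodextrin together with an oral 2% methylcellulose meal containing 0.05% phenol red (2 mL). Sacrifice 15 min later; phenol red left in stomach read at 560 nm. […] Metoclopramide positive control at 10 mg/kg IV.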

[8] = Clearance in Sprague-Dawley rat at 2 m/kg, iv; format: ADME, organism-based; conditions: in vivo
[9] = target: T1, Growth hormone secretagogue receptor type 1; experiment: Agonist activity at human GRLN receptor expressed in HEK293 cells assessed as calcium binding by Ca2+ bioluminescence aequorin assay; format: functional, cell-based
Summary of the method: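 HEK-293 cells expressing human GRLN. Ca2+ bioluminescence read out by aequorin. Duplicate samples, maximum tolerated interassay variability ±10%. Full agonism defined as maximal response >70% of that of octanoylated human ghrelin.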

[10] = Permeability across mucosal to serosal side in human Caco2 cells; format: ADME, cell-based; conditions: Caco-2, read-out: permeability
[11] = Half life in human liver microsomes; format: ADME, Microsome
[12] = Permeability across serosal to mucosal side human Caco2 cells; format: ADME, cell-based; conditions: Caco-2, read-out: permeability
Rattus norvegicus [13] = experiment: Induction of gastric emptying in overnight-fasted po dosed Wistar rat administered 30 mins prior methylcellulose meal by […] analysis; format: functional, organism-based; conditions: Stomach
[14] = Drug metabolism in rat liver microsomes after 15 mins; format: ADME, Microsome; conditions: read-out: Drug metabolism
[15] = Aqueous solubility of the compound; format: physicochemical
[16] = target: T1, Growth hormone secretagogue receptor type 1; experiment: Partial agonist activity at GRLN receptor at 3 uM by aequorin assay; format: functional
Summary of the method: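 Aequorin Ca2+ bioluminescence in HEK-293 cells expressing human GRLN. Response at a 3 μM test concentration expressed relative to the maximal response to octanoylated human ghrelin.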

[17] = Dissociation constant, pKa of the compound; format: physicochemical

T1 sequence (Q92847 whole entry): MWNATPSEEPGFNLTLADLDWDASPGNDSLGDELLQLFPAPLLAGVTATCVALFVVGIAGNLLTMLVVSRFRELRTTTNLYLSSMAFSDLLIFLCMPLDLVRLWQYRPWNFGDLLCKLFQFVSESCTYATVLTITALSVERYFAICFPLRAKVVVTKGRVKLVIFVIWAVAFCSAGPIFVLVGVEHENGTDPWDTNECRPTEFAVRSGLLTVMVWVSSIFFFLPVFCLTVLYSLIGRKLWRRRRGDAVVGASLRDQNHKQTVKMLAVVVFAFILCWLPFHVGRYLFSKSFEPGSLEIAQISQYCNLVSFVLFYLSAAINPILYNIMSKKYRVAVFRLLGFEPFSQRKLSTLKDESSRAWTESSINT

| Compound | Ki [2] [nM] | EC50 [9] [nM] | further results |
| --- | --- | --- | --- |
| C[C@@H]1CN[C@@H](C2CC2)C(=O)N(C)[C@H](C)C(=O)N[C@H](Cc2ccc(F)cc2)C(=O)NCCCc2ccc(F)cc2O1 | 61 |  | bioavailability [1]: 15%; Vd [3]: 0.9 L/kg; half-life [4]: 66 min; Cmax [5]: 750 nM; AUC(0-inf) [6]: 2.08 µM·h; EC50 (Rattus norvegicus [7]): 1.38 mg/kg; clearance [8]: 9 mL/min/kg |
| C[C@@H]1C(=O)N[C@H](Cc2ccccc2F)C(=O)NCCCc2ccccc2OCCN[C@@H](C2CC2)C(=O)N1C | 6.2 |  |  |
| C[C@@H]1C(=O)N[C@H](Cc2ccc(F)cc2)C(=O)NCCCc2ccccc2O[C@@H](C)CN[C@@H](C2CC2)C(=O)N1C | 56 | 26 |  |
| C[C@@H]1C(=O)N[C@H](Cc2ccc(F)cc2)C(=O)NCCCc2cc(F)ccc2OCCN[C@@H](C2CC2)C(=O)N1C | 58 |  |  |
| C[C@@H]1C(=O)N[C@H](Cc2cccc(F)c2)C(=O)NCCCc2ccccc2OCCN[C@@H](C2CC2)C(=O)N1C | 21 |  |  |
| CC[C@H](C)[C@@H]1NCCCC/C=C/CCNC(=O)[C@@H](Cc2ccccc2)NC(=O)[C@@H](C)N(C)C1=O (mixture of isomers) | 160 | 310 |  |
| C[C@@H]1CN[C@@H](C2CC2)C(=O)N(C)[C@H](C)C(=O)N[C@H](Cc2ccc(Cl)cc2)C(=O)NCCCc2ccccc2O1 | 15 | 18 | bioavailability [1]: 22%; Vd [3]: 1.4 L/kg; half-life [4]: 41 min; Cmax [5]: 670 nM; AUC(0-inf) [6]: 1.23 µM·h; EC50 (Rattus norvegicus [7]): 0.84 mg/kg; clearance [8]: 24 mL/min/kg |
| CC[C@H](C)[C@@H]1NCCOc2ccccc2CCNC(=O)[C@@H](Cc2ccccc2)NC(=O)[C@@H](C)N(C)C1=O | 210 | 530 |  |
| C[C@@H]1C(=O)N[C@H](Cc2ccc(F)cc2)C(=O)NCCCc2cccc3c2O[C@@H](CC3)CN[C@@H](C2CC2)C(=O)N1C | 19 |  |  |
| CC[C@H](C)[C@@H]1NCCCc2ccccc2CCCCNC(=O)[C@@H](Cc2ccccc2)NC(=O)[C@@H](C)N(C)C1=O | 78 | 360 |  |
| CC[C@H](C)[C@@H]1NCCOc2ccccc2CCCNC(=O)[C@@H](CCc2ccccc2)NC(=O)[C@@H](C)N(C)C1=O | 43 |  |  |
| CCC[C@H](NCCOc1ccccc1/C=C/CNC(C)=O)C(=O)N(C)CC(=O)N[C@H](Cc1ccccc1)C(N)=O | > 10000 |  |  |
| CC[C@H]1NC(=O)[C@H]([C@@H](C)CC)NC[C@@H](C)Oc2ccccc2CCCNC(=O)[C@@H](Cc2ccccc2)NC1=O | 35 |  |  |
| CCC[C@@H]1NCCOc2ccccc2CCCNC(=O)[C@@H](Cc2ccccc2)NC(=O)[C@H](C)N(C)C1=O | 580 |  |  |
| CC[C@H](C)[C@@H]1NC[C@@H](C)Oc2ccccc2CCCNC(=O)[C@@H](Cc2ccccc2)NC(=O)[C@@H](C(C)C)NC1=O | 380 |  |  |
| C[C@@H]1C(=O)N[C@H](Cc2ccc(F)cc2)C(=O)NCCCc2ccccc2OCCN[C@@H](C2CC2)C(=O)N1C | 7.3 |  | Vd [3]: 1.4 L/kg; half-life [4]: 14 min; clearance [8]: 72 mL/min/kg |
| CCC[C@H]1NCCOc2ccccc2CCCNC(=O)[C@@H](Cc2ccccc2)NC(=O)CN(C)C1=O | 1200 |  |  |
| CCCC[C@H]1NC(=O)CN(C)C(=O)[C@H](CCC)NCCOc2ccccc2CCCNC1=O | 400 |  |  |
| C[C@@H]1C(=O)N[C@H](Cc2ccc(C(F)(F)F)cc2)C(=O)NCCCc2ccccc2OCCN[C@@H](C2CC2)C(=O)N1C | 7 | 11 |  |
| CC[C@H](C)[C@@H]1NCCOc2ccccc2CCCNC(=O)[C@@H](Cc2ccc(Cl)cc2)NC(=O)[C@@H](C)N(C)C1=O | 0.35 | 20 | Papp A→B [10]: 14 ×10⁻⁶ cm/s; bioavailability [1]: 3%; Vd [3]: 3.2 L/kg; half-life [4]: 33 min; half-life [11]: 5 min; Cmax [5]: 60 nM; AUC(0-inf) [6]: 0.0585 µM·h; EC50 (Rattus norvegicus [7]): 0.39 mg/kg; Papp B→A [12]: 15 ×10⁻⁶ cm/s; Activity (Rattus norvegicus [13]): inactive; metabolised at […] [14]: 86% |
| CC[C@H](C)[C@@H]1NCCCc2ccccc2CCNC(=O)[C@@H](Cc2ccccc2)NC(=O)[C@@H](C)N(C)C1=O | 400 |  |  |
| Cc1ccc(C[C@H]2NC(=O)[C@@H](C)N(C)C(=O)[C@H](C3CC3)NCCOc3ccccc3CCCNC2=O)cc1 | 5 | 8.2 |  |

| Compound | Ki [2] [nM] | EC50 [9] [nM] | further results |
| --- | --- | --- | --- |
| CCC[C@@H]1NCCOc2ccccc2CCCNC(=O)[C@@H](Cc2ccc(O)cc2)NC(=O)CN(C)C1=O | 120 | 39 |  |
| CCC[C@@H]1NC[C@@H](C)Oc2ccccc2CCCNC(=O)[C@@H](Cc2ccc(F)cc2)NC(=O)[C@@H](C)N(C)C1=O | 34 |  | solubility [15]: 100 µg/mL (≈ 185 µM); Vd [3]: 1.7 L/kg; half-life [4]: 29 min; clearance [8]: 41 mL/min/kg |
| CCCCCCCC(=O)OC[C@H](NC(=O)CNC(=O)[C@@H](N)CCCNC(=N)N)C(=O)N[C@@H](CO)C(=O)N[C@@H](Cc1ccccc1)C(=O)N[C@@H](CC(C)C)C(=O)N[C@@H](CO)C(=O)N1CCC[C@H]1C(=O)N[C@@H](CCC(=O)O)C(=O)N[C@@H](Cc1cnc[nH]1)C(=O)N[C@@H](CCC(N)=O)C(=O)N[C@@H](CCCCN)C(=O)N[C@@H](C)C(=O)N[C@@H](CCC(N)=O)C(=O)N[C@@H](CCC(N)=O)C(=O)N[C@@H](CCCNC(=N)N)C(=O)N[C@@H](CCCCN)C(=O)N[C@@H](CCC(=O)O)C(=O)N[C@@H](CO)C(=O)N[C@@H](CCCCN)C(=O)N[C@@H](CCCCN)C(=O)N1CCC[C@H]1C(=O)N1CCC[C@H]1C(=O)N[C@@H](C)C(=O)N[C@@H](CCCCN)C(=O)N[C@@H](CC(C)C)C(=O)N[C@@H](CCC(N)=O)C(=O)N1CCC[C@H]1C(=O)O [GHRELIN] |  |  | EC50 (Rattus norvegicus [7]): 0.04 mg/kg; Activity (Rattus norvegicus [13]): inactive |
| C[C@@H]1C(=O)N[C@H](Cc2ccc(F)cc2)C(=O)NCCCc2ccccc2OC(C)(C)CN[C@@H](C2CC2)C(=O)N1C | 12 |  | Activity [16]: 40% |
| C[C@@H]1CN[C@@H](C2CC2)C(=O)N(C)[C@H](C)C(=O)N[C@H](Cc2ccccc2)C(=O)NCCCc2ccccc2O1 | 34 |  | Vd [3]: 1.3 L/kg; half-life [4]: 32 min; clearance [8]: 25 mL/min/kg |
| CC1COc2ccccc2CCCNC(=O)[C@@H](Cc2ccc(F)cc2)NC(=O)[C@@H](C)N(C)C(=O)[C@H](C2CC2)N1 (mixture of isomers) | 9 | 760 |  |
| CN1CC(=O)N[C@H](Cc2ccccc2)C(=O)NCCCc2ccccc2OCCN[C@@H](CCCCN)C1=O | 1100 |  |  |
| CCC[C@@H]1NCCOc2ccccc2CCCNC(=O)[C@@H](Cc2ccccc2)NC(=O)CN(C)C1=O | 68 |  |  |
| CC(C)[C@@H]1NC[C@@H](C)Oc2ccccc2CCCNC(=O)[C@@H](Cc2ccc(F)cc2)NC(=O)[C@@H](C)N(C)C1=O | 104 |  | Vd [3]: 2 L/kg; half-life [4]: 34 min; clearance [8]: 40 mL/min/kg |
| C[C@@H]1CN[C@@H](C2CCCCC2)C(=O)N(C)[C@H](C)C(=O)N[C@H](Cc2ccc(F)cc2)C(=O)NCCCc2ccccc2O1 | 0.38 | 49 | solubility [15]: ≤ 10 µg/mL; Vd [3]: 4.7 L/kg; half-life [4]: 74 min; clearance [8]: 43 mL/min/kg |
| CC[C@H](C)[C@@H]1NC[C@@H](C)Oc2ccccc2CCCNC(=O)[C@@H](Cc2ccc(F)cc2)NC(=O)[C@@H](C)N(C)C1=O | 32 |  | solubility [15]: 100 µg/mL (≈ 180 µM); Vd [3]: 2.5 L/kg; half-life [4]: 44 min; clearance [8]: 40 mL/min/kg |
| C[C@@H]1C(=O)N[C@H](Cc2ccc(F)cc2)C(=O)NCCCc2cccc3c2O[C@H](CC3)CN[C@@H](C2CC2)C(=O)N1C | 0.9 | 85 | Vd [3]: 1.1 L/kg; half-life [4]: 59 min; clearance [8]: 13 mL/min/kg |
| CCC[C@@H]1NCCOc2ccccc2CCCNC(=O)[C@@H](Cc2ccccc2)NC(=O)[C@@H](C)NC1=O | 500 |  |  |
| CC[C@H](C)[C@@H]1NCCCc2ccccc2CCCNC(=O)[C@@H](Cc2ccccc2)NC(=O)[C@@H](C)N(C)C1=O | 81 |  |  |
| C[C@@H]1C(=O)N[C@H](Cc2ccccc2)C(=O)NCCCc2ccccc2OCCN[C@@H](C2CC2)C(=O)N1C | 4.4 | 23 | pKa [17]: 6.72 |
| CN1CC(=O)N[C@H](Cc2ccccc2)C(=O)NCCCc2ccccc2OCCN[C@@H](Cc2ccccc2)C1=O | 670 |  |  |
| CC(C)C[C@@H]1NCCOc2ccccc2CCCNC(=O)[C@@H](Cc2ccccc2)NC(=O)[C@@H](C)N(C)C1=O | 25 |  |  |
| CC[C@H](C)[C@@H]1NCCOc2ccccc2CCCNC(=O)[C@@H](Cc2ccccc2)NC(=O)[C@@H](C)N(C)C1=O | 6.4 |  |  |
| CCC[C@@H]1NCCOc2ccccc2CCCNC(=O)[C@@H](Cc2ccccc2)NC(=O)[C@@H](C)N(C)C1=O | 16 | 40 | pKa [17]: 6.45 |
| CC[C@H](C)[C@@H]1NCCCCCCCCNC(=O)[C@@H](Cc2ccccc2)NC(=O)[C@@H](C)N(C)C1=O | 1500 |  |  |
| CCC[C@@H]1NCCOc2ccccc2CCCNC(=O)[C@H](Cc2ccccc2)NC(=O)CN(C)C1=O | 380 |  |  |
